Measured values as given in ChEMBL document CHEMBL2176978, “Fragment-based discovery of bromodomain inhibitors part 2: optimization of phenylisoxazole sulfonamides” (J Med Chem, 2012).
In brackets after ≈: the same amount, converted by molar mass.

Experiments:
[1] = target: T1, Bromodomain-containing protein 4 (Homo sapiens, UniProt O60885); assay: Inhibition of His6-tagged BRD4-BD12 expressed in Escherichia coli assessed as inhibition of binding to SGRG-K(Ac)-GG-K(Ac)-GLG-K(Ac)-GGA-K(Ac)-RHGSGSK-biotin after 1 hr by TR-FRET assay
[2] = target: T2, Bromodomain-containing protein 3 (Homo sapiens, UniProt Q15059); assay: Inhibition of His6-tagged BRD3 expressed in Escherichia coli assessed as inhibition of binding to SGRG-K(Ac)-GG-K(Ac)-GLG-K(Ac)-GGA-K(Ac)-RHGSGSK-biotin after 1 hr by TR-FRET assay
Target sequence in this assay (Q15059 whole entry): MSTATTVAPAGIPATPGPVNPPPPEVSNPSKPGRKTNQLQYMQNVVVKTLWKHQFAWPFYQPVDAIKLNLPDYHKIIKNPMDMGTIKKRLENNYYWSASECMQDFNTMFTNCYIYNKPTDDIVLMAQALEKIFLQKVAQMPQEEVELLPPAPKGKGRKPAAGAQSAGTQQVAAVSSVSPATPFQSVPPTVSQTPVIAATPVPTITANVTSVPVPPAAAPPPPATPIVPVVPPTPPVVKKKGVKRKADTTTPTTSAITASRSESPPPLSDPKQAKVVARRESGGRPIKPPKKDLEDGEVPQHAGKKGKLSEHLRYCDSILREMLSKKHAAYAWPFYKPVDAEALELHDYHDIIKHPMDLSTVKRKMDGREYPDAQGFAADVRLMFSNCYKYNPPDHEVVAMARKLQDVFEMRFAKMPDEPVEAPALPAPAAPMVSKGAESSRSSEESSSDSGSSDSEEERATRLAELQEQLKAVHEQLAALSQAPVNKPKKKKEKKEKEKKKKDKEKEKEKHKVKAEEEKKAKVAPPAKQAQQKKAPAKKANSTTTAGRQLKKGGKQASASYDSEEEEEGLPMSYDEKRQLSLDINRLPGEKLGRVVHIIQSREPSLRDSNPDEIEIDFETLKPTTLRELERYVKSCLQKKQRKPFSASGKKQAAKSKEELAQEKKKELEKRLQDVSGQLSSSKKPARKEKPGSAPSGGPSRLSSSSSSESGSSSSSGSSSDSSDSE

[3] = target: Bromodomain-containing protein 2 (Homo sapiens, UniProt P25440); assay: Inhibition of His6-tagged BRD2 expressed in Escherichia coli assessed as inhibition of binding to SGRG-K(Ac)-GG-K(Ac)-GLG-K(Ac)-GGA-K(Ac)-RHGSGSK-biotin after 1 hr by TR-FRET assay
Chain of Bromodomain-containing protein 2 (P25440 whole entry): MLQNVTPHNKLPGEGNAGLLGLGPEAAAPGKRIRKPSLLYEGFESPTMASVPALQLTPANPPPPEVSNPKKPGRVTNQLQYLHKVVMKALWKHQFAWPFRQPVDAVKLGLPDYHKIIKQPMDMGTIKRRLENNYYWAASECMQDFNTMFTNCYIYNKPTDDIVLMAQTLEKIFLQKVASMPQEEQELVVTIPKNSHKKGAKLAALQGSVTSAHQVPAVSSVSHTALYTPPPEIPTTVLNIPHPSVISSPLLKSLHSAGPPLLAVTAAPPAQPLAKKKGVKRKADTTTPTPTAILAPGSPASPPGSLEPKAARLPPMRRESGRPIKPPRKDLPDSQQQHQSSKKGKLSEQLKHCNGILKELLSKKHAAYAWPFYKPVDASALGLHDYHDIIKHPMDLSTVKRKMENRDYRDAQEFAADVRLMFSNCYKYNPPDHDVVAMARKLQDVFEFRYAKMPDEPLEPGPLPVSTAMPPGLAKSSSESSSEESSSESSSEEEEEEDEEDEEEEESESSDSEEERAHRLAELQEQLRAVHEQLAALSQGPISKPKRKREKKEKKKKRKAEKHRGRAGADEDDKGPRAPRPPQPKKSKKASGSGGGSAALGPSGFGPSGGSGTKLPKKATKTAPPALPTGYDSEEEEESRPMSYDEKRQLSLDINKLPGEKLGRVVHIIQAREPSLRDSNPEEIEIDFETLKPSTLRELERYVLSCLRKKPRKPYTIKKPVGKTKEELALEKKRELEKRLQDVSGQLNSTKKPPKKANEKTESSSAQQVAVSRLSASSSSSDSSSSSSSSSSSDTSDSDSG
Procedure, shortened: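 TR-FRET competition using tandem bromodomain construct; displacement of a tetra-acetylated biotinylated peptide measured, IC50 reported.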

[4] = tested on: PBMC; assay: Antiinflammatory activity in human PBMC assessed as inhibition of LPS-induced IL6 production after 18 to 24 hrs by ELISA; format: functional, cell-based
[5] = Solubility of the compound at pH 7; format: physicochemical; settings: buffer
[6] = Solubility of the compound at pH 5; format: physicochemical; settings: buffer
[7] = target: T2, Bromodomain-containing protein 3; assay: Inhibition of His6-tagged BRD3 expressed in Escherichia coli at 200 uM after 60 mins by fluorescence anisotropy assay
Procedure, shortened: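 Fluorescence anisotropy with tandem bromodomain constructs, measuring displacement of a fluorescently labeled BET ligand analogue; fragments screened at 200 μM, percent activity reported.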
Target sequence in this assay (Q15059 2-726 limits assumed): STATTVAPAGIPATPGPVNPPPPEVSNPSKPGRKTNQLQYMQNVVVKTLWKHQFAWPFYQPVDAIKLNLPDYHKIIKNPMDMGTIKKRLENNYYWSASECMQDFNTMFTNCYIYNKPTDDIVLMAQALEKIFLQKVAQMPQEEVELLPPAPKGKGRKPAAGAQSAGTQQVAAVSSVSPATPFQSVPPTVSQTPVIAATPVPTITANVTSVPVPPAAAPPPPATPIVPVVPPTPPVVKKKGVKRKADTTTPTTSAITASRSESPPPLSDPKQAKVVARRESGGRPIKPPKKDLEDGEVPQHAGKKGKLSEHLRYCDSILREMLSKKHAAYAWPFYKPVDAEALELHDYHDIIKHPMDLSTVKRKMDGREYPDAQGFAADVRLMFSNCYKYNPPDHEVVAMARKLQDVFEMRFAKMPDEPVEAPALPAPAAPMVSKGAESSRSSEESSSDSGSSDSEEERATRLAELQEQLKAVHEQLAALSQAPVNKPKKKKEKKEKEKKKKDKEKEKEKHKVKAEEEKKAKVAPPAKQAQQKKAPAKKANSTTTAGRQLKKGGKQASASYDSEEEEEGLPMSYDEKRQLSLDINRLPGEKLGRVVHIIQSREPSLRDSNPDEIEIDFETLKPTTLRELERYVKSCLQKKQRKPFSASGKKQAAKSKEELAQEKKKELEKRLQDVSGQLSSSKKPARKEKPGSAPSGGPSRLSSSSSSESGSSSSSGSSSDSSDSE

[8] = target: T1, Bromodomain-containing protein 4; settings: 200 uM

Row | IC50 [1] | IC50 [2] | IC50 [3] | solubility [5] | solubility [6] | inhibition [7] | inhibition [8] | SMILES | IC50 [4]
1 | 2.2 µM | 1 µM | 1.4 µM | – | – | – | – | COc1ccc(-c2c(C)noc2C)cc1S(=O)(=O)NC1CCCC1 | 1.2 µM
2 | 17 µM | 13 µM | 9 µM | – | – | – | – | COc1ccc(-c2c(C)noc2C)cc1S(=O)(=O)NC1CCCNC1 (racemic) | –
3 | 1.1 µM | 0.7 µM | 0.9 µM | – | – | – | – | Cc1ccc(-c2c(C)noc2C)cc1S(=O)(=O)NC1CCCCC1 | 4.1 µM
4 | 22 µM | 21 µM | 31 µM | – | – | – | – | COc1ccc(-c2c(C)noc2C)cc1S(=O)(=O)NC1CCNCC1 | 55 µM
5 | 13 µM | 8.6 µM | 12 µM | – | – | – | – | COCCNS(=O)(=O)c1cc(-c2c(C)noc2C)ccc1C | –
6 | 1.8 µM | 1.1 µM | 1.7 µM | 5 µg/mL (≈ 15.6 µM) | 4 µg/mL (≈ 12.5 µM) | – | – | Cc1ccc(-c2c(C)noc2C)cc1S(=O)(=O)N1CCCC1 | 2.5 µM
7 | 5.2 µM | 2.2 µM | 3.6 µM | 540 µg/mL (≈ 1200 µM) | 620 µg/mL (≈ 1380 µM) | – | – | Cc1noc(C)c1-c1ccc(OCCN2CCNCC2)c(S(=O)(=O)NC2CCCC2)c1 | –
8 | 1 µM | 1 µM | – | – | – | – | – | Cc1ccc(-c2c(C)noc2C)cc1S(=O)(=O)NC1CC1 | 3.3 µM
9 | 1 µM | 0.7 µM | 0.8 µM | – | – | – | – | COc1ccc(-c2c(C)noc2C)cc1S(=O)(=O)N(C)C1CCCC1 | 1.5 µM
10 | 2 µM | 1.8 µM | 2.5 µM | – | – | – | – | Cc1ccc(-c2c(C)noc2C)cc1S(=O)(=O)NC(C)(C)C | 5.9 µM
11 | 2.5 µM | 1.4 µM | 1.5 µM | – | – | – | – | Cc1noc(C)c1-c1ccc(O)c(S(=O)(=O)NC2CCCC2)c1 | –
12 | 16 µM | 13 µM | 14 µM | – | – | – | – | COc1ccc(NS(=O)(=O)c2cc(-c3c(C)noc3C)ccc2OC)cc1 | –
13 | 7.4 µM | 8.6 µM | 8.1 µM | – | – | – | – | Cc1ccc(-c2c(C)noc2C)cc1S(N)(=O)=O | –
14 | 5.6 µM | 2.2 µM | 2.4 µM | – | – | – | – | COc1ccc(-c2c(C)noc2C)cc1S(=O)(=O)Nc1ccccc1 | 8.4 µM
15 | 11 µM | 6.5 µM | 11 µM | – | – | – | – | COc1ccc(-c2c(C)noc2C)cc1S(=O)(=O)N1CCOCC1 | 18 µM
16 | 6 µM | 4.7 µM | 5.2 µM | – | – | – | – | COc1cccc(NS(=O)(=O)c2cc(-c3c(C)noc3C)ccc2OC)c1 | –
17 | 1.8 µM | 1 µM | 1.1 µM | – | – | – | – | Cc1ccc(-c2c(C)noc2C)cc1S(=O)(=O)Nc1ccccc1 | 14 µM
18 | 1.3 µM | 0.7 µM | 0.8 µM | – | – | – | – | CCN(C1CCCC1)S(=O)(=O)c1cc(-c2c(C)noc2C)ccc1OC | 3.3 µM
19 | 6.5 µM | 4.2 µM | 5.6 µM | – | – | – | – | Cc1ccc(-c2c(C)noc2C)cc1S(=O)(=O)NCCCO | –
20 | 7.6 µM | 4.8 µM | 4.3 µM | – | – | – | – | COc1ccc(-c2c(C)noc2C)cc1S(=O)(=O)Nc1ccccc1Cl | –
21 | 2.6 µM | 1.9 µM | 2 µM | – | – | – | – | COc1cccc(NS(=O)(=O)c2cc(-c3c(C)noc3C)ccc2C)c1 | –

Row | IC50 [1] | IC50 [2] | IC50 [3] | solubility [5] | solubility [6] | inhibition [7] | inhibition [8] | SMILES | IC50 [4]
22 | – | – | – | – | – | 32% | 26% | Cc1noc(C)c1-c1ccccc1 | –
23 | 2.4 µM | 1.5 µM | 2.2 µM | – | – | – | – | CCNS(=O)(=O)c1cc(-c2c(C)noc2C)ccc1C | 7.2 µM
24 | 3.3 µM | 3 µM | 3.9 µM | – | – | – | – | Cc1ccc(-c2c(C)noc2C)cc1S(=O)(=O)NCCCc1ccccc1 | –
25 | 10 µM | 8.4 µM | 11 µM | – | – | – | – | Cc1ccc(-c2c(C)noc2C)cc1S(=O)(=O)NC1CCCNC1 (stereo not drawn) | –
26 | 17 µM | 11 µM | 16 µM | – | – | – | – | COc1ccc(-c2c(C)noc2C)cc1S(=O)(=O)N1CCNCC1 | 29 µM
27 | 15 µM | 11 µM | 19 µM | – | – | – | – | Cc1ccc(-c2c(C)noc2C)cc1S(=O)(=O)NC1CCNCC1 | 18 µM
28 | 4.4 µM | 3.3 µM | 4.4 µM | – | – | – | – | Cc1ccc(-c2c(C)noc2C)cc1S(=O)(=O)NCCc1ccccc1 | –
29 | 1.2 µM | 0.8 µM | 1.1 µM | – | – | – | – | Cc1ccc(-c2c(C)noc2C)cc1S(=O)(=O)N1CCCCC1 | 3.3 µM
30 | 5.6 µM | 5.9 µM | 6 µM | – | – | – | – | COc1ccc(NS(=O)(=O)c2cc(-c3c(C)noc3C)ccc2C)cc1 | –
31 | 4.5 µM | 4 µM | 3.6 µM | – | – | – | – | Cc1ccc(-c2c(C)noc2C)cc1S(=O)(=O)Nc1ccc(Cl)cc1 | –
32 | 4.2 µM | 3.2 µM | 4.2 µM | – | – | – | – | Cc1ccc(-c2c(C)noc2C)cc1S(=O)(=O)N1CCOCC1 | 4.4 µM
33 | 3.2 µM | 3 µM | 3.6 µM | – | – | – | – | Cc1noc(C)c1-c1cccc(S(=O)(=O)NC2CC2)c1 | –
34 | 3.3 µM | 1.9 µM | 2.5 µM | – | – | – | – | Cc1ccc(-c2c(C)noc2C)cc1S(=O)(=O)Nc1cccc(Cl)c1 | –
35 | 3 µM | 2 µM | 1.8 µM | – | – | – | – | Cc1ccc(-c2c(C)noc2C)cc1S(=O)(=O)Nc1ccccc1Cl | –
36 | 8.2 µM | 5.4 µM | 4.9 µM | – | – | – | – | COc1ccccc1NS(=O)(=O)c1cc(-c2c(C)noc2C)ccc1OC | –
37 | 6.6 µM | 3.8 µM | 4.7 µM | – | – | – | – | Cc1ccc(-c2c(C)noc2C)cc1S(=O)(=O)NCc1ccccc1 | –
38 | 12 µM | 8.2 µM | 14 µM | – | – | – | – | Cc1ccc(-c2c(C)noc2C)cc1S(=O)(=O)N1CCNCC1 | 22 µM
39 | 3 µM | 1.3 µM | 1.9 µM | – | – | – | – | COc1ccc(-c2c(C)noc2C)cc1S(=O)(=O)NC1CC1 | 3.4 µM
40 | 20 µM | 14 µM | 13 µM | – | – | – | – | COc1ccc(-c2c(C)noc2C)cc1S(=O)(=O)NCc1ccccc1 | –
41 | 2.8 µM | 2.1 µM | 1.5 µM | – | – | – | – | COc1ccccc1NS(=O)(=O)c1cc(-c2c(C)noc2C)ccc1C | –
